SIAE inh: inhibitors of human sialic acid acetylesterase SIAE | Q9HAT2 | SIAE FP-Rh probe binding, fluorescence polarization | inhibition, % at 9.66 µM | 370,000 compounds, 0.69% hits | AID 1053197;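 active = inhibition above a cutoff: mean of compounds within the control limits plus 3 SD of those, cut at about 17% in these data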;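 also: 0% = plate median of compound wells and 100% = probe without SIAE protein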
Target sequence (Q9HAT2 whole entry, looked up): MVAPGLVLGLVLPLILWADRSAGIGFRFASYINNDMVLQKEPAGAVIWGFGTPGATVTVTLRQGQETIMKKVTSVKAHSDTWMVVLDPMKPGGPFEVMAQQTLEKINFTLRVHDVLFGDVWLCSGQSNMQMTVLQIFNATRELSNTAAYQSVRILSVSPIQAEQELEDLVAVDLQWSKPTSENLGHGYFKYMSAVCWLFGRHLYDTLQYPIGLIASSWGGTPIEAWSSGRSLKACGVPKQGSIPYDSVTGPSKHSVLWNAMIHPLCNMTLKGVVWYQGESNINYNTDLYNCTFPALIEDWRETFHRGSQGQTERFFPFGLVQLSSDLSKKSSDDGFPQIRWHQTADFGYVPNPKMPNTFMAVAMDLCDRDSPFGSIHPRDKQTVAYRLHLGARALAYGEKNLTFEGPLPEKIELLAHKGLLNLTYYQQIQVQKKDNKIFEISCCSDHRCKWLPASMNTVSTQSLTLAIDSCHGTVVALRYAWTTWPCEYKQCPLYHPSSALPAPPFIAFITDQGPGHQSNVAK
TCR-CD3 inh: inhibitors of human TCR-CD3 interaction; inhibition, % at 9.4 µM; AID 651800; 360,000 compounds, 0.37% hits; TAMRA-labeled TCR probe fluorescence, biochemical; in the data active = inhibition above about 19%;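 also: recombinant mutant TCR 2C K166C tagged with TAMRA read by polarization; 0% = receptor in buffer alone and 100% = receptor with positive control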
ATG4B inhibitor: inhibitors of human ATG4B cysteine protease. Q9Y4P1. ATG4B cleavage of LC3-PLA2, NBD-HPC fluorescence, 1 h. inhibition, % at 8.33 µM. 340,000 compounds, 0.51% hits; in the data active = inhibition above about 40%
HTRA1 inh: blocks human HTRA1 serine peptidase | Q92743 | recombinant HTRA1, FP-rhodamine activity-based probe, fluorescence polarization | inhibition, % at 5.96 µM | 340,000 compounds, 0.5% hits | AID 504803; in the data active = inhibition above about 36%;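 also: 0% = enzyme with DMSO and 100% = wells lacking enzyme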
PRMT1 inh: inhibitors of human PRMT1; recombinant PRMT1, activity-based probe fluorescence polarization; inhibition, % at 2.79 µM; 370,000 compounds, 1.3% hits;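 active = inhibition above about 21% made by adding two undisclosed values, limit read from the data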
mABHD4 FP: ABHD4 (mouse) inhibition, primary FP screen | inhibition, % at 8.92 µM | 370,000 compounds, 0.54% hits | purified mABHD4, FP-Rh probe fluorescence polarization;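 active = inhibition exceeding the mean over every tested compound plus 3 SD, cut at about 30% in these data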;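 also: 0% = plate median of compound wells and 100% = S159A mutant with DMSO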
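Test system: mABHD4 protein; Read-out basis: % inhibition; Incubation: 45 min + 60 min at 25 °C; Repeats: single replicate; Technique: fluorescence polarization with parallel and perpendicular emission, 525/598 nm; Compound: 8.92 µM, single dose; Benchmarks: full inhibition S159A mutant plus DMSO, zero as sample-well median.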
* hit, by the source's call; · = not tested or not shown. The list is not random: actives were taken first. Their share in the collection is about 2.9%.

SMILES | SIAE inh | TCR-CD3 inh | ATG4B inhibitor | HTRA1 inh | PRMT1 inh | mABHD4 FP
COc1cc2c(cc1NC(=O)CSc1nnc(-c3cnccn3)n1-c1ccc(C)cc1)oc1ccccc12 | 3 | · | · | · | 1 | 2
O=C(NC1CCCCN(Cc2cccc(C(F)(F)F)c2)C1=O)C1C2CC3CC(C2)CC1C3 (centres undefined) | 2 | · | · | · | 2 | 3
Cc1cccc(NC2=C(NC(=O)c3ccccc3)C(=O)c3ccccc3C2=O)c1 | 13 | 7 | -1 | 9 | 29* | 15
COc1ccc(CN2C(=O)[C@@](O)(c3cccn3C)c3cc(Br)ccc32)cc1 | -2 | · | · | · | 0 | -10
O=C(Nc1ccc(Nc2cccnc2)cc1)c1c[nH]c2ccccc12 | 13 | 0 | · | · | 8 | 42*
Cc1c(Cc2ccccc2)sc(/N=C/c2c(O)ccc3ccccc23)c1C(N)=O | · | · | 52* | -10 | · | ·
O=C(CSC1=NCCS1)Nc1ccnc2ccccc12 | 7 | 5 | -19 | -1 | 23* | -5
CC(C)(C=O)C1=CC(=O)c2ccccc2C1=O | 12 | 3 | -5 | 14 | 52* | 37*
Cc1ccc(-n2cccc2/C=C2/C(=N)N3C(=NC2=O)SN=C3S(C)(=O)=O)cc1 | -38 | -2 | 10 | -47 | 1 | -88
O=C(OCC(=O)N1CCN(c2ccccc2)CC1)c1ccc2ncsc2c1 | 0 | -3 | -11 | -4 | 23* | -6
C#CCOCCOCCOCCNc1nc(N2CCN(C(=O)CCCCCCCCCCNC(=O)[C@H]([C@@H](C)CC)n3cc(CCCCN=C(N)N)nn3)CC2)nc(N2CCN(C(=O)CCCCCCCCCCNC(=O)[C@H](CO)n3cc(CCCCCN)nn3)CC2)n1 | · | · | 54* | -50 | · | ·
Nc1ccn([C@@H]2O[C@H](C(=O)N[C@H](Cc3ccccc3)C(=O)NCc3cccc4c3OCO4)[C@@H](O)[C@H]2O)c(=O)n1 | 7 | 2 | · | · | -1 | -1
COc1cc(OC)c(NC(=O)CN(C)S(=O)(=O)c2ccc3[nH]c(=O)oc3c2)cc1Cl | -2 | 20* | -13 | 9 | 2 | 8
Cc1ccc(NC(=O)c2sc3nc(N4CCOCC4)c4c(c3c2N)CC(C)(C)OC4)cc1 | 3 | -11 | 0 | -6 | 22* | -9
S=C(NNc1ccnc2cc(Cl)ccc12)Nc1ccc(Cl)cc1Cl | 19* | 1 | -4 | 7 | 0 | 20
c1ccc2[nH]c(CCCc3nc4ccccc4[nH]3)nc2c1 | 5 | 4 | 6 | 8 | 1 | 2
COc1ccc(/C=C2\SC(=O)NC2=S)cc1OC | -2 | -8 | -2 | 0 | 47* | 6
Cc1oc(-c2ccc3c(c2)OCCO3)cc1C(=O)NCC(=O)O | 1 | 3 | 4 | -1 | 1 | 3
CSc1ccccc1OCc1cc(C(=O)N(C)Cc2ccc3nsnc3c2)no1 | -5 | 3 | 14 | -19 | 0 | -17
CCC[C@@H](/C=C/C(=O)OC(C)(C)C)Sc1ccccc1OC | -4 | · | · | · | 2 | 3
COc1ccc(Oc2cccc3c2S(=O)(=O)N(C2CC2)C[C@@H](COCc2ccccc2)O3)cc1 | -5 | 1 | · | · | 0 | -12
CCOC(=O)C1CCN(C(=O)Nc2ccc3nc(-c4ccco4)c(-c4ccco4)nc3c2)CC1 | · | · | 3 | 45* | · | ·
COC(=O)[C@]12C[C@H](CC(=O)NCCC(C)C)C(=O)N(Cc3ccc4c(c3)OCO4)C1=C[C@H](C(C)C)O[C@@H]2C1CC1 | 4 | · | · | · | -2 | -3
COCCN=C1NC(=O)C(CC(=O)Nc2cccc(Cl)c2C)S1 (centres undefined) | 0 | -4 | -2 | · | 24* | -7
O=C1C[C@@H](C(=O)Nc2ccc(Cl)cc2)[C@@H](c2ccccc2)O1 | -7 | · | · | · | -3 | -4
